Consider seven compounds from ChEMBL document CHEMBL3132745, “Synthesis and Antimicrobial Activities of His(2-aryl)-Arg and Trp-His(2-aryl) Classes of Dipeptidomimetics” (Medchemcomm, 2014).

≈ marks a conversion by molar mass, not a printed value. Calls of active or inactive are those of the source.

One data set relates to Vero. As to the kind of experiment: Cytotoxicity against african green monkey Vero cells assessed as cell viability after 48 hrs by neutral red uptake assay. The class given is cell-based. Particulars: chlorocebus sabaeus. An outline of the steps: (§1)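 Neutral red uptake assay on human cancer lines (SK-MEL, KB, BT-549, SK-OV-3) and noncancerous mammalian cells (VERO, LLC-PK1). Highest tested concentration was 10 µg/mL.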

The nature of data set [1]: Selectivity index, ratio of cytotoxicity against pig LLC-PK1 cells to IC50 for Cryptococcus neoformans ATCC 90113. Conditions: read-out: Selectivity Index. The class given is toxicity, cell-based.
A short description of data set [2]: Selectivity index, ratio of cytotoxicity against human KB cells to IC50 for Cryptococcus neoformans ATCC 90113. Format: toxicity, cell-based. Particulars: read-out: Selectivity Index.
For another data set, the system named is Candida albicans. Nature of the data set: Antifungal activity against Candida albicans assessed as growth inhibition. Format: functional, organism-based.
The next data set concerns KB. As to the kind of experiment: Cytotoxicity against human KB cells assessed as cell viability after 48 hrs by neutral red uptake assay. The class given is cell-based. An outline of the steps:
as §1

The next data set concerns SK-MEL. Nature of the data set: Cytotoxicity against human SK-MEL cells assessed as cell viability after 48 hrs by neutral red uptake assay. Format: cell-based. The essentials:
as §1

A further data set relates to Escherichia coli. As to the kind of experiment: Antibacterial activity against Escherichia coli ATCC 35218 assessed as growth inhibition after 16-20 hrs by CLSI method. The class given is functional, organism-based.
Data set [3] can be described thus: Selectivity index, ratio of cytotoxicity against human SKOV3 cells to IC50 for Cryptococcus neoformans ATCC 90113. Particulars: read-out: Selectivity Index. The class given is toxicity, cell-based, SK-OV-3.
The nature of data set [4]: Selectivity index, ratio of cytotoxicity against african green monkey Vero cells to IC50 for Cryptococcus neoformans ATCC 90113. The class given is toxicity, cell-based. Conditions: read-out: Selectivity Index.
A further data set has as its system LLC-PK1. Nature of the data set: Cytotoxicity against pig LLC-PK1 cells assessed as cell viability after 48 hrs by neutral red uptake assay. Format: cell-based, Sus scrofa. Conditions: llc-pk1, 48 h. An outline of the steps:
as §1

In the next data set the test system is Nakaseomyces glabratus. As to the kind of experiment: Antifungal activity against Candida glabrata assessed as growth inhibition. The class given is functional, organism-based.
The subject of the next data set is Cryptococcus neoformans. Nature of the data set: Antifungal activity against Cryptococcus neoformans ATCC 90113 assessed as growth inhibition after 70-74 hrs by CLSI method. Conditions: Cryptococcus neoformans, ATCC 90113; for IC50: read-out: IC50. Format: functional, organism-based.
The subject of a further data set is Aspergillus fumigatus. Nature of the data set: Antifungal activity against Aspergillus fumigatus assessed as growth inhibition. Format: functional, organism-based.
A further data set relates to BT-549. As to the kind of experiment: Cytotoxicity against human BT549 cells assessed as cell viability after 48 hrs by neutral red uptake assay. Conditions: bt-549, 48 h. The class given is cell-based. An outline of the steps: as §1
A short description of data set [5]: Selectivity index, ratio of cytotoxicity against human SK-MEL cells to IC50 for Cryptococcus neoformans ATCC 90113. Particulars: read-out: Selectivity Index. The class given is toxicity, cell-based.
A short description of data set [6]: Selectivity index, ratio of cytotoxicity against human BT549 cells to IC50 for Cryptococcus neoformans ATCC 90113. Format: toxicity, cell-based, BT-549. Conditions: read-out: Selectivity Index.
For the next data set, the system named is SK-OV-3. As to the kind of experiment: Cytotoxicity against human SKOV3 cells assessed as cell viability after 48 hrs by neutral red uptake assay. Format: cell-based. Conditions: sk-ov-3, 48 h. The essentials: as §1
The test system of another data set is Pichia kudriavzevii. Nature of the data set: Antifungal activity against Candida krusei assessed as growth inhibition. The class given is functional, organism-based.

In general, MIC refers to the least concentration at which growth counts as inhibited. The term IC50 denotes the midpoint of a concentration-inhibition curve. With `Cc1ccc(-c2nc(C[C@H](NC(=O)[C@@H](N)Cc3c[nH]c4ccccc34)C(=O)NCc3ccccc3)c[nH]2)cc1`, the Activity in the data set with Vero, in the data set on KB, in the data set on SK-MEL, with LLC-PK1, in the data set on BT-549 and with SK-OV-3 was greater than 10 µg/mL throughout. Besides, the selectivity ratio in data set [1], in data set [2], in data set [3], in [4], in data set [5] and in [6] was greater than 1.3 in each case. Moreover, the “growth inhibition (GI)” value in the data set with Candida albicans, in the data set with Escherichia coli, in the data set with Nakaseomyces glabratus, with Aspergillus fumigatus and with Pichia kudriavzevii was “inactive” in each case. In addition, the MIC in the data set with Cryptococcus neoformans worked out at 20 µg/mL (≈ 38.4 µM). Further, the IC50 in the data set on Cryptococcus neoformans came to 7.84 µg/mL (≈ 15.1 µM).

By MFC is commonly meant the smallest concentration meeting the test's criterion for killing the fungus. With `N=C(N)NCCC[C@H](NC(=O)[C@@H](N)Cc1c[nH]c(-c2cccc3ccccc23)n1)C(=O)NCc1ccccc1`, the Activity in the data set with Vero, in the data set with KB, in the data set with SK-MEL, with LLC-PK1, in the data set with BT-549 and with SK-OV-3 was greater than 10 µg/mL in each case. Further, the selectivity ratio in [1], in data set [2], in data set [3], in [4], in data set [5] and in data set [6] was greater than 16.1 each time. For the same compound, the “growth inhibition (GI)” value in the data set with Candida albicans, in the data set with Escherichia coli, in the data set on Nakaseomyces glabratus, in the data set on Aspergillus fumigatus and in the data set on Pichia kudriavzevii was “inactive” in each case. The MFC in the data set with Cryptococcus neoformans turned out to be 1.25 µg/mL (≈ 2.37 µM). The MIC with Cryptococcus neoformans worked out at 1.25 µg/mL (≈ 2.37 µM). The IC50 in the data set with Cryptococcus neoformans came to 0.62 µg/mL (≈ 1.18 µM).

Turning to `COC(=O)[C@H](CCCNC(=N)N)NC(=O)[C@H](Cc1c[nH]c(-c2ccc(-c3ccccc3)cc2)n1)NC(=O)OC(C)(C)C`, the Activity in the data set with Vero, with KB, with SK-MEL, in the data set on LLC-PK1, in the data set on BT-549 and in the data set with SK-OV-3 was greater than 10 µg/mL in each case. For the same compound, the selectivity ratio in [1], in [2], in [3], in data set [4], in data set [5] and in data set [6] was greater than 2 throughout. Besides, the “growth inhibition (GI)” value in the data set with Candida albicans, in the data set with Escherichia coli, in the data set on Nakaseomyces glabratus, in the data set with Aspergillus fumigatus and in the data set with Pichia kudriavzevii was “inactive” throughout. The MFC with Cryptococcus neoformans came out at 10 µg/mL (≈ 17.3 µM). Also, the MIC in the data set with Cryptococcus neoformans worked out at 10 µg/mL (≈ 17.3 µM). Also, the IC50 in the data set on Cryptococcus neoformans stood at 4.91 µg/mL (≈ 8.5 µM).

Consider `CC(C)(C)OC(=O)N[C@@H](Cc1c[nH]c(-c2ccccc2)n1)C(=O)N[C@@H](CCCNC(=N)N)C(=O)NCc1ccccc1`, for which the Activity with Vero, with KB, in the data set on SK-MEL, in the data set on LLC-PK1, with BT-549 and with SK-OV-3 was greater than 10 µg/mL throughout. Also, the selectivity ratio in [1], in data set [2], in [3], in [4], in data set [5] and in data set [6] was greater than 3.9 in each case. Also, the “growth inhibition (GI)” value in the data set on Candida albicans, in the data set on Escherichia coli, with Nakaseomyces glabratus, in the data set on Aspergillus fumigatus and in the data set on Pichia kudriavzevii was “inactive” in each case. In the data set on Cryptococcus neoformans, the MFC came to 5 µg/mL (≈ 8.67 µM). Besides, in the data set on Cryptococcus neoformans, the MIC was 5 µg/mL (≈ 8.67 µM). Besides, the IC50 in the data set on Cryptococcus neoformans was determined as 2.56 µg/mL (≈ 4.44 µM).

As to `Cc1ccc(-c2nc(C[C@H](N)C(=O)N[C@@H](CCCNC(=N)N)C(=O)NCc3ccccc3)c[nH]2)cc1`, the Activity in the data set with Vero, in the data set on KB, with SK-MEL, in the data set on LLC-PK1, in the data set with BT-549 and in the data set on SK-OV-3 was greater than 10 µg/mL each time. In addition, the selectivity ratio in data set [1], in data set [2], in data set [3], in [4], in data set [5] and in [6] was greater than 4.7 in each case. Besides, the “growth inhibition (GI)” value in the data set on Candida albicans, in the data set on Escherichia coli, in the data set with Nakaseomyces glabratus, in the data set on Aspergillus fumigatus and with Pichia kudriavzevii was “inactive” in each case. Also, in the data set on Cryptococcus neoformans, the MFC was 2.5 µg/mL (≈ 5.1 µM). Also, in the data set on Cryptococcus neoformans, the MIC was 2.5 µg/mL (≈ 5.1 µM). For the same compound, the IC50 in the data set with Cryptococcus neoformans was 2.11 µg/mL (≈ 4.3 µM).

Take `COC(=O)[C@H](Cc1c[nH]c(-c2ccc(-c3ccccc3)cc2)n1)NC(=O)[C@@H](N)Cc1c[nH]c2ccccc12`: the Activity in the data set on Vero, in the data set with KB, in the data set with SK-MEL, in the data set on LLC-PK1, in the data set with BT-549 and with SK-OV-3 was greater than 10 µg/mL throughout. For the same compound, the selectivity ratio in data set [1], in data set [2], in data set [3], in data set [4], in data set [5] and in data set [6] was greater than 2.6 throughout. Further, the “growth inhibition (GI)” value in the data set on Candida albicans, in the data set with Escherichia coli, with Nakaseomyces glabratus, in the data set on Aspergillus fumigatus and in the data set with Pichia kudriavzevii was “inactive” in each case. The MFC with Cryptococcus neoformans worked out at 20 µg/mL (≈ 39.4 µM). Moreover, in the data set with Cryptococcus neoformans, the MIC came to 10 µg/mL (≈ 19.7 µM). Besides, the 50% inhibitory concentration (IC50) with Cryptococcus neoformans amounted to 3.82 µg/mL (≈ 7.53 µM).

With `Cc1ccc(-c2nc(C[C@H](NC(=O)OC(C)(C)C)C(=O)N[C@@H](CCCNC(=N)N)C(=O)NCc3ccccc3)c[nH]2)cc1`, the Activity in the data set on Vero, in the data set on KB, in the data set with SK-MEL, with LLC-PK1, in the data set with BT-549 and in the data set with SK-OV-3 was greater than 10 µg/mL in each case. Further, the selectivity ratio in [1], in data set [2], in [3], in data set [4], in [5] and in data set [6] was greater than 1.7 each time. Further, the “growth inhibition (GI)” value in the data set with Candida albicans, in the data set on Escherichia coli, with Nakaseomyces glabratus, in the data set on Aspergillus fumigatus and with Pichia kudriavzevii was “inactive” throughout. Also, the MFC with Cryptococcus neoformans came out at 10 µg/mL (≈ 16.9 µM). For the same compound, the MIC in the data set with Cryptococcus neoformans was determined as 10 µg/mL (≈ 16.9 µM). Further, the IC50 with Cryptococcus neoformans stood at 6.04 µg/mL (≈ 10.2 µM).
